Test results: ChEMBL document CHEMBL1129460, “Synthesis, biotransformation, and pharmacokinetic studies of 9-(beta-D-arabinofuranosyl)-6-azidopurine: a prodrug for ara-A designed to utilize the azide reduction pathway” (J Med Chem, 1996)

What was measured:
[1] = Pharmacokinetic parameter after dosing of 100 mg/kg of compound administered intravenously in brain; format: ADME, organism-based; design: dose 100 mg/kg, route intravenous; conditions: in vivo, iv
Method in brief: (§1)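 Female NIH Swiss mice (24–28 g) dosed 100 mg/kg, iv or po by line. At least three mice were sacrificed per time point, 0.08–6 h, and whole brains were frozen at -20 °C. Extracts were assayed by HPLC-UV with AzdU internal standard. Noncompartmental analysis: linear trapezoidal AUC extrapolated to infinity, T1/2 = 0.693/λz, relative exposure re = AUC brain/AUC serum.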

[2] = Pharmacokinetic parameter after dosing of 100 mg/kg of compound administered orally in brain; format: ADME, organism-based; design: dose 100 mg/kg, route oral; conditions: in vivo, po; method in brief: as §1
Mus musculus [3] = organism: Mus musculus; experiment: In vitro biotransformation of compound in mice liver homogenate 9-(beta-D-arabinifuranosyl)[…] analyte; format: ADME
Method in brief: (§2)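 Mouse liver washed in cold saline, homogenized with 1 or 1.5 weight equiv water; homogenate incubated at 37 °C with substrate (initial 100 µg/mL; coformycin co-incubated where stated), water-bath shaker, blank half kept. Samples at 0, 5, 15, 30 min and 1–5 h; acetonitrile precipitation with AzdU internal standard, gradient HPLC-UV for ara-H, ara-A and 6-AAP. Kel and T1/2 are averages of two studies.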

Mus musculus [4] = organism: Mus musculus; experiment: In vitro biotransformation of compound along with coformycin in mice liver homogenate 9-(beta-D-arabinifuranosyl)adenine(ara-A) analyte; format: ADME; method in brief: as §2
Mus musculus [5] = organism: Mus musculus; experiment: In vitro biotransformation of compound in mice liver homogenate 9-(beta-D-arabinifuranosyl)-6-hypoxanthine(ara-H) analyte; format: ADME; method in brief: as §2
Mus musculus [6] = organism: Mus musculus; experiment: In vitro biotransformation of compound in mice liver homogenate 9-(beta-D-arabinifuranosyl)adenine(ara-A) analyte; format: ADME; method in brief: as §2

Activity [1]	Activity [2]	Kel (Mus musculus [3]) [h⁻¹]	T1/2 (Mus musculus [3]) [h]	Kel (Mus musculus [4]) [h⁻¹]	T1/2 (Mus musculus [4]) [h]	Kel (Mus musculus [5]) [h⁻¹]	T1/2 (Mus musculus [5]) [h]	Kel (Mus musculus [6]) [h⁻¹]	T1/2 (Mus musculus [6]) [h]	Compound
0.05	1.35	0.31	2.24	–	–	–	–	–	–	Nc1ncnc2c1ncn2[C@@H]1O[C@H](CO)[C@@H](O)[C@@H]1O [VIDARABINE]
–	–	–	–	0.27	2.58	–	–	–	–	OC[C@H]1O[C@@H](n2cnc3c2NC=NC[C@H]3O)[C@H](O)[C@@H]1O.[N-]=[N+]=Nc1ncnc2c1ncn2[C@@H]1O[C@H](CO)[C@@H](O)[C@@H]1O
0.02	0.3	–	–	–	–	0.26	2.45	0.48	1.46	[N-]=[N+]=Nc1ncnc2c1ncn2[C@@H]1O[C@H](CO)[C@@H](O)[C@@H]1O
